Source: PubChem (several laboratories)
Thrombin inh: thrombin (human) inhibition; alpha-thrombin, Boc-VPR-AMC fluorogenic substrate cleavage; AID 1046; 220,000 tested, 0.26% active; P00734; inhibition, % at 5 µM;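 active = inhibition at or above 40%; inactive = inhibition below 40%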
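System: human alpha-thrombin protein; Compound dosing: one concentration per compound, 5 µM, with 0.2% DMSO; Timing: reaction at room temperature; Technique: AMC fluorescence, 355/460 nm; Controls: enzyme without compound as high, wells lacking enzyme as low.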
hK5 inh: kallikrein 5 (human) inhibition | inhibition, % at 5 µM | Q9Y337 | AID 873 | recombinant hK5, fluorogenic AMC substrate cleavage | 210,000 tested, 0.59% active;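 active = inhibition of 40% or more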
FXIIa inh: inhibitors of human coagulation factor XIIa | P00748 | purified FXIIa, Boc-QGR-AMC fluorogenic substrate, 2 h | inhibition, % at 5 µM | 220,000 tested, 0.3% active | AID 800; in the data active = inhibition above about 40%
FXIa inh 1536: inhibitors of human coagulation factor XIa; P03951; purified FXIa, Boc-Glu-Ala-Arg-AMC fluorogenic substrate; inhibition, % at 5 µM; 220,000 tested, 0.14% active; AID 798;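 active = inhibition of at least 40%; inactive = inhibition below 40%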;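 also: fluorescence of freed AMC excited at 355 nm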
AHR act: human AHR activation; P35869; AHR-responsive luciferase reporter cells, luminescence; activation, % at 5 µM; 320,000 tested, 2.5% active; in the data active = activation above about 47%
Target sequence (P35869 whole entry, looked up): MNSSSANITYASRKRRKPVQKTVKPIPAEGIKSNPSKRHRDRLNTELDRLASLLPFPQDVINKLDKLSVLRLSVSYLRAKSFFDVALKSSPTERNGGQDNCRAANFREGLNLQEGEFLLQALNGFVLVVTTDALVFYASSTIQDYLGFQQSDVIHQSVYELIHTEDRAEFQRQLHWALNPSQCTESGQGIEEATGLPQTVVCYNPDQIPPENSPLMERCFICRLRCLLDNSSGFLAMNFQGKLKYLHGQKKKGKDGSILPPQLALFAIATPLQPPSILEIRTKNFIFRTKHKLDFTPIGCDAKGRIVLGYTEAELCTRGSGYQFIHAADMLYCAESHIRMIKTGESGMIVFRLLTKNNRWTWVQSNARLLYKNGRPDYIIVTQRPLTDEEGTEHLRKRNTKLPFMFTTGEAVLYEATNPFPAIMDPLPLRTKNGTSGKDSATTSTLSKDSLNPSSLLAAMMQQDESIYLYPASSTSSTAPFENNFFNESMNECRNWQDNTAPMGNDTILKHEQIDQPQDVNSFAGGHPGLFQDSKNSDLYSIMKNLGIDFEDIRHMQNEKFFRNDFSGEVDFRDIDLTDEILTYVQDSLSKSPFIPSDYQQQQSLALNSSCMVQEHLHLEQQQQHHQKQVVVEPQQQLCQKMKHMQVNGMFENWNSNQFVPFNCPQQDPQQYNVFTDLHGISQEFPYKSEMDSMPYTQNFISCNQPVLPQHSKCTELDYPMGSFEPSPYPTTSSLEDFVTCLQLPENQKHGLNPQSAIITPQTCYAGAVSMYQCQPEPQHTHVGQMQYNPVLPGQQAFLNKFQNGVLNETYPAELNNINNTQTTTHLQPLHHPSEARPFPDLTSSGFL
STAT3 act: STAT3 signaling activation; U3A cells, IL-6 STAT3-luciferase reporter, luminescence; 100% = signal with IL-6 EC80 alone; activation (% of control), % at 5.6 µM; 190,000 tested, 0.91% active; AID 871;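 active = activation above the screen-wide mean of compound activation plus 3 SD, cut at about 130% in these data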
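Test system: human U3A cells carrying STAT3-luciferase construct; control set: IL-6-only wells as 100% reference; timing: compound pre-incubation 1 h before IL-6, then 6 h stimulation at 37 °C; also added: IL-6 stimulus at 33 ng/mL final; evaluation: % activation versus median of IL-6-stimulated wells; detection: reporter luminescence signal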
AHR act cf: confirmation of human aryl hydrocarbon receptor activators; shares compounds with AHR act; AID 2845; 2,300 tested, 87% active; activation, % at 9 µM; human cells, AHR-responsive luciferase reporter, luminescence; in the data active = activation above about 49%;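 also: HepG2 hepatoma cells carrying a DRE-driven firefly luciferase reporter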
PXR act counter: PXR activation, counter-screen for AHR activators; activation, % at 11.6 µM; cell-based PXR reporter, luciferase luminescence; 2,300 tested, 88% active; shares compounds with AHR act; in the data active = activation above about 11%;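 also: human hepatoma DPX-2 cells expressing full-length human PXR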
Of the large screens only hits and unclear results are named; the others gave an inactive call (follow-up assays come after a bar, where shown). Compounds with a hit are over-represented: about 3.5% of the library has one in this group of screens.

CCSc1ncc(/C=N/Nc2ccccc2)n1C	AHR act 89 | AHR act cf 145 | PXR act counter 49
Cc1ccc(O)c(-c2cc(-c3ccccc3[N+](=O)[O-])[nH]n2)c1	none
COc1ccc(CCNc2nc(-c3ccccn3)cs2)cc1OC	AHR act 85 (no result: STAT3 act) | AHR act cf 80 | PXR act counter 27
COc1ccc(C(=O)Nc2cc(OC)c(NC(=O)c3ccco3)cc2OC)cc1	AHR act 82 | AHR act cf 110
Cn1ncc(C(=O)Nc2ccc(OC(F)(F)F)cc2)c1-n1cccc1	AHR act 80 (no result: STAT3 act) | AHR act cf 100 | PXR act counter 30
COc1ccc(F)cc1C1=CC(=O)C[C@H](c2ccc3c(c2)OCO3)C1	AHR act 86 (no result: Thrombin inh, hK5 inh, FXIIa inh, FXIa inh 1536, STAT3 act) | AHR act cf 73 | PXR act counter 112
CCCCn1c(=N)n(CC(=O)O)c2ccccc21	none
CN(NC(=O)c1ccc(Cl)cc1)c1ncc(C(F)(F)F)cc1Cl	none (no result: STAT3 act)
Cc1ccc(/C(N)=N/OC(=O)c2ccc(F)cc2)cc1	none
COc1ccc(NC(=O)Nc2ccc(F)cc2)c(C)c1	AHR act 111 (no result: FXIIa inh) | AHR act cf inactive | PXR act counter 25
O=C(Nc1ccccn1)c1ccc2ccccc2c1O	AHR act 151 (no result: Thrombin inh, hK5 inh, FXIIa inh, FXIa inh 1536, STAT3 act) | AHR act cf 152 | PXR act counter 16
Cc1ccc(NC(=O)c2cccc3cccnc23)cc1	AHR act 121 (no result: Thrombin inh, hK5 inh, FXIIa inh, FXIa inh 1536, STAT3 act) | AHR act cf 110 | PXR act counter 30
CC1C/C(=N/NC(=O)c2ccc(CSc3nc4ccccc4[nH]3)cc2)CC(C)(C)C1 (stereo unspecified)	none
CC(=O)N1CC(C(=O)Nc2ccc3c(c2)OCO3)Oc2ccccc21 (stereo unspecified)	AHR act 101.8 (no result: Thrombin inh, hK5 inh, FXIIa inh, FXIa inh 1536, STAT3 act) | AHR act cf 121.0 | PXR act counter 34.4
Nc1c(C(=O)c2ccccc2O)cnn1-c1ccc(S(=O)(=O)N2CCOCC2)cc1[N+](=O)[O-]	none
O=C(N/N=C/c1ccc([N+](=O)[O-])o1)c1cc(-c2ccc(-c3ccccc3)cc2)nc2ccccc12	AHR act 127.7 (no result: hK5 inh) | AHR act cf inactive | PXR act counter 25.4
S=c1[nH]nc(-c2cc3c(s2)-c2ccccc2CC3)o1	AHR act 93 | AHR act cf 116 | PXR act counter 23
CN1C(C(=O)NCc2cccc(Br)c2)CC2Cn3c(nc4cc(Cl)c(Cl)cc43)C21 (stereo unspecified)	none (no result: STAT3 act)
COc1ccccc1OCc1nc(C#N)c(N2CC(C)CC(C)C2)o1 (stereo unspecified)	AHR act 91 | AHR act cf 86 | PXR act counter 86
Cc1ccc(-n2sc3ccccc3c2=O)cc1	AHR act 79.9 | AHR act cf 74.1 | PXR act counter 30.4
COC(=O)[C@@]1(Cc2ccc(OC)cc2)[C@H]2c3cc(C(=O)N4CCCC4)n(CCSCCO)c3C[C@H]2CN1C(=O)c1ccccc1	none
Cc1cc(NC(=O)CSc2ccc(-c3nc4cc(C)c(C)cc4[nH]3)cn2)no1	none
C/C=C/COC(=O)c1[nH]c2c(c1C)C(=O)CC(c1ccco1)C2 (stereo unspecified)	AHR act 116 | AHR act cf inactive | PXR act counter 197
CCc1ccc(-c2csc(-c3c[nH]c4ccccc34)n2)cc1	AHR act 87 | AHR act cf 124 | PXR act counter 29
CCc1nnc(NC(=O)CSc2nc3c([nH]c4ccccc43)c(=O)n2CCOC)s1	none (no result: Thrombin inh, hK5 inh, FXIIa inh, FXIa inh 1536, STAT3 act)
CCOCCc1nnc(NC(=O)C(CC)c2ccccc2)s1 (stereo unspecified)	none
O=C(Nc1ccc(C(=O)N2CCOCC2)cc1)c1cccs1	none
O=[N+]([O-])c1cccc(/C([O-])=C(/C(=S)Nc2ccccc2)[n+]2ccccc2)c1	AHR act 83 | AHR act cf inactive | PXR act counter 159
CCc1nc2oc3ccccc3c(=O)c2c(=O)n1-c1ccccc1	AHR act 98.9 | AHR act cf 117.9 | PXR act counter 23.5
COCc1cc(=O)n2[nH]c(-c3cccc(Br)c3)cc2n1	AHR act 120 | AHR act cf 115 | PXR act counter 13
Cc1cccc(NC(=O)c2sc3nc(N)c(C#N)cc3c2N)c1	AHR act 111 | AHR act cf 61 | PXR act counter 29
COc1cc(/C=C(\C#N)c2nc3ccccc3[nH]2)ccc1OC(=O)c1ccco1	AHR act 100 | AHR act cf inactive | PXR act counter 14
Cc1ccc(Nc2nc(N)c([N+](=O)[O-])c(N3CCOCC3)n2)cc1C	AHR act 119 | AHR act cf 83 | PXR act counter 21
CC1CCCCN1C(=O)c1cc2ccccc2cc1O (stereo unspecified)	none (no result: Thrombin inh, hK5 inh, FXIIa inh, FXIa inh 1536, STAT3 act)
CCc1nnc(SCC(=O)N2CCc3ccccc32)n1CC	none (no result: Thrombin inh, hK5 inh, FXIIa inh, FXIa inh 1536, STAT3 act)
COc1ccc(O)c(/C=N/Nc2nc3ccccc3[nH]2)c1	none
O=C(Nc1ccc(Cl)cc1)c1sccc1-n1cccc1	AHR act 138 | AHR act cf 145 | PXR act counter 28
COc1ccc(C(CNC(=O)C(=O)Nc2ccc3c(c2)OCCO3)N2CCN(C)CC2)cc1 (stereo unspecified)	none (no result: Thrombin inh, hK5 inh, FXIIa inh, FXIa inh 1536, STAT3 act)
O=C1C(Cl)=C(NCCc2ccccc2)C(=O)N1CCc1ccccc1	none
Cc1ccc(C2=NN(C(=O)CSc3nc4ncc(Cl)cc4[nH]3)C(c3ccco3)C2)cc1 (stereo unspecified)	none
CCOc1ccc(C(=O)NCC(=O)NC(C)c2ccc(-n3ccnc3)cc2)cc1OCC (stereo unspecified)	none (no result: Thrombin inh, hK5 inh, FXIIa inh, FXIa inh 1536, STAT3 act)
COc1ccc(NC(=O)Nc2ccc3c(c2)CCC3)cc1	none (no result: Thrombin inh, hK5 inh, FXIIa inh, FXIa inh 1536, STAT3 act)
COc1ccc(S(=O)(=O)/N=C2\C=C(Nc3ccc(O)cc3)C(=O)c3ccccc32)cc1	none (no result: Thrombin inh, hK5 inh, FXIIa inh, FXIa inh 1536, STAT3 act)
COc1cc2[nH]c(-c3cccc(F)c3)cc(=O)c2cc1OC	AHR act 91 | AHR act cf 54
Cn1nc(C(=O)Nc2ccccc2N2CCCC2)c2ccccc2c1=O	AHR act 114.0 (no result: Thrombin inh, hK5 inh, FXIIa inh, FXIa inh 1536, STAT3 act) | AHR act cf 81.8 | PXR act counter 73.9
CC(C(=O)O)n1nc2ccccc2n1 (stereo unspecified)	none
COc1ccc(NC(=O)c2cc3c([nH]c4ccccc43)c(C)n2)cc1	AHR act 85 | AHR act cf 88 | PXR act counter 15
CCCCC1=CC2=CC(=O)C(C)(OC(=O)c3ccc(Cl)nc3)C(=O)C2=CO1 (stereo unspecified)	none (no result: Thrombin inh, hK5 inh, FXIIa inh, FXIa inh 1536, STAT3 act)
Cc1ccsc1/C=N/n1c(-c2ccccc2)n[nH]c1=S	AHR act 80 | AHR act cf 68 | PXR act counter 46
Cc1nc(NCCc2ccc(O)cc2)c2nnn(Cc3ccccc3)c2n1	none (no result: Thrombin inh, hK5 inh, FXIIa inh, FXIa inh 1536, STAT3 act)
Brc1ccc(-c2csc3ncnc(-n4nnc5ccccc54)c23)cc1	none
CCOc1cc(/C=N\NC(=O)Cn2nnc3ccccc32)ccc1O	none
CCOc1ccc(C2C(C#N)=C(N)N3C(=C2C#N)Sc2ccccc23)cc1 (stereo unspecified)	none (no result: Thrombin inh, hK5 inh, FXIIa inh, FXIa inh 1536, STAT3 act)
